Sampled rows, rich in hits. Any-hit rate of the full collection: about 3.8%.
OX1R antag-1 = OX1R (HCRTR1) antagonists, primary screen, fluorescence, CHO/OX1R cells, Fluo-8 calcium, orexin A | Orexin/Hypocretin receptor type 1 (Homo sapiens), O43613 | Fluo-8 calcium fluorescence | inhibition, % at 5 µM | actives 0.43% (n = 330,000);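 active = inhibition above its plate's threshold, mean inhibition of all tested compounds on the plate plus 3 SD, cut at about 37% in these data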;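 note: 0% = orexin A challenge wells and 100% = SB-334867-A antagonist wells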
GPR7 antag = GPR7 receptor antagonists, primary screen, cell-based, fluorescence, single concentration; Neuropeptides B/W receptor type 1 (Homo sapiens), P48145; actives 1.1% (n = 290,000); GPR7-expressing cells, fluorescence antagonist assay; inhibition, % at 4.4 µM; AID 1861, 2009; in the data active = inhibition above about 16%, passing the limit was not always enough;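 note: cells stimulated with the agonist NPW; 0% = agonist with vehicle and 100% = vehicle without agonist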
Target sequence (P48145 whole entry, looked up): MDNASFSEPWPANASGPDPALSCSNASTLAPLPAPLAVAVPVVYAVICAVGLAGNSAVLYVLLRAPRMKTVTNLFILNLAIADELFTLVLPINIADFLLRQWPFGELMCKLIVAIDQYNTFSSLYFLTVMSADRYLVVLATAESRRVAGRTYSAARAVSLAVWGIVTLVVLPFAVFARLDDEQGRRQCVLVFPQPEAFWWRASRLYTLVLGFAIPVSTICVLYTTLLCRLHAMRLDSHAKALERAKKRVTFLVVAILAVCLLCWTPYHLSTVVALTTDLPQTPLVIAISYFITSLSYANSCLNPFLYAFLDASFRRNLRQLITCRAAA
CHO parental Ca = ATP-evoked calcium signal inhibitors, parental CHO, primary screen, counter-screen for OX1R antagonist project, cell-based, fluorescence, Fluo-8 calcium dye; parental CHO-K1, ATP-induced calcium, Fluo-8 fluorescence; inhibition, % at 5.6 µM; actives 0.63% (n = 330,000);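 active = inhibition above that plate's mean sample inhibition plus 3 SD, cut at about 26% in these data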;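 note: 0% = ATP-challenged DMSO wells and 100% = DMSO wells without ATP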
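Material – parental CHO cells · Reagent – ATP stimulus · Compound – single nominal dose of 5.6 µM per compound · Detection – Fluo-8 fluorescence · Read-out basis – percent inhibition of calcium signal · Controls – ATP-challenged DMSO wells low, unchallenged DMSO wells high · Repeats – no replicates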
MPTP block = mitochondrial permeability transition pore inhibitors, primary screen, biochemical, isolated mouse mitochondria, absorbance. Ca2+ swelling absorbance, 30 min. inhibition, % at 10 µM. actives 1.4% (n = 360,000). AID 602449, 2012;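 active = inhibition of 50% or more, scaled per plate between neutral and stimulator controls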;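 note: 0% = DMSO wells given calcium and 100% = 1 mM EGTA wells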
OX1R antag-2 = antagonists of human orexin 1 receptor (OX1R). Orexin/Hypocretin receptor type 1 (Homo sapiens), O43613. OX1R-expressing cells, FRET antagonist read-out. inhibition, % at 6.6 µM. actives 1.8% (n = 330,000). AID 485270, 2010; in the data active = inhibition mostly above about 38%, no sharp cut-off; inactive = mostly below about 40%;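 note: 0% = agonist challenge alone and 100% = reference antagonist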
The depositor's hits bear a star; / = no result shown.

SMILES	OX1R antag-1	GPR7 antag	CHO parental Ca	MPTP block	OX1R antag-2
COC(=O)c1ccc(C)c(NC(=O)c2c(-c3ccccc3)noc2C)c1	10	-6	-12	-2	38*
CCn1c(=NC(=O)CS(=O)(=O)c2ccccc2)sc2cccc(OC)c21	20	/	5	-2	33*
Cc1cccc2c1-c1sc(C(=O)Nc3nccs3)cc1CO2	-2	-7	-5	1	50*
CCOC(=O)C1(CCCc2ccccc2)CCN(C(=O)c2cnn(CC)c2)CC1	-13	-8	1	0	1
CC(OC(=O)CSc1ccc(F)cc1)C(=O)NC1(C#N)CCCCC1 (stereo not given)	-14	-6	-6	-3	4
CC1CN(S(=O)(=O)c2ccc(C(=O)Nc3nncs3)cc2)CC(C)O1 (stereo not given)	-7	/	-7	0	2
Nc1ccc(-c2c3ccc(=O)cc-3oc3cc(O)ccc23)c(C(=O)O)c1	87*	/	58*	0	63*
CCC(=O)N1CC2(CC(c3cccc([N+](=O)[O-])c3)=NO2)C[C@H]1C(=O)NCC(N)=O (stereo not given in full)	0	1	-5	-1	66*
O=C(NCCc1ccccc1)c1ccc(-n2cnnn2)cc1	9	18*	-1	0	3
CCOC(=O)Cc1csc(NC(=O)c2ccc3ncsc3c2)n1	-17	-3	-15	0	8
C[n+]1c(-c2ccccc2)sc([S-])c1-c1ccccc1	-23	/	40*	7	15
Cc1ccc(C)c(Sc2ccc(NC(=O)CCN3C(=O)NC4(CCCC4)C3=O)cc2)c1	60*	/	63*	0	11
COc1cccc(CN2CCNC(=O)C2CC(=O)NCCc2nc(C)c(C)s2)c1OC (stereo not given)	-11	-1	-9	2	9
O=C(Nc1nc(-c2ccncc2)cs1)c1ccco1	-7	12	-5	-2	20
c1ccc(-c2ccccc2OCCOCCN2CCc3ccccc3C2)cc1	-23	16*	-23	18	18
CCCCc1ccc(NC(=O)c2ccc(NS(C)(=O)=O)cc2)cc1	0	-7	-4	0	26
COc1ccc(Cc2nc3ccc(C(=O)NCc4cc(C)no4)cc3o2)cc1OC	-17	4	-24	-3	7
COc1cccc(CC(=O)OCC(=O)NNC(=O)c2ccc([N+](=O)[O-])cc2)c1	-11	-5	-9	-2	60*
COc1ccc(OC)c(CN2CCN(C(=O)CCC(=O)c3cccs3)CC2)c1	-21	/	-28	-1	9
CCOc1cc(S(=O)(=O)N2CCN(CC)CC2)ccc1Cl	-13	-9	-20	0	11
Cc1cccc(/C=C/c2nc3ccccc3c(=O)[nH]2)c1	-18	0	-14	1	69*
O=C(O)c1ccc(Sc2nnc3ccccn23)c([N+](=O)[O-])c1	-12	-16	-9	0	72*
Cc1cc(C(=O)CSc2nc3ccc(Cl)cc3[nH]2)c(C)n1CC1CCCO1 (stereo not given)	42	0	45*	8	88*
CCN(CCNC(=O)CN(C)S(=O)(=O)c1cccc2nsnc12)c1ccccc1	-16	3	-26	2	16
C=CCC(C(=O)NC(C)c1ccccc1)C(=O)NC(C)c1ccccc1 (stereo not given)	-23	-3	-9	-1	7
SMILES	OX1R antag-1	GPR7 antag	CHO parental Ca	MPTP block	OX1R antag-2
CC(C)OCCCn1c(=NC(=O)c2ccncc2)c(C#N)cc2c(=O)n3ccccc3nc21	-22	-3	-12	-1	52*
Cc1ccc(NC(=O)C(C)OC(=O)CCNS(=O)(=O)c2ccc(C)cc2)cc1 (stereo not given)	-20	5	-9	1	16
O=C(CCN1CCOCC1)NNC(=O)c1ccc([N+](=O)[O-])cc1[N+](=O)[O-]	-1	/	-5	-1	49*
Clc1ccc2oc(SCc3cccnc3)nc2c1	-29	15	-12	0	8
CC(=O)Nc1cccc(C(=O)OCC(=O)NNC(=O)c2ccc([N+](=O)[O-])cc2)c1	-6	/	2	-1	52*
COc1cc(NC(=O)C2CCN(S(=O)(=O)c3cccs3)CC2)cc(OC)c1	17	/	-2	-1	51*
Cc1ccc(C(=O)N/C(=C\c2ccc(-c3ccc(Cl)cc3)o2)C(=O)NCCCN(C)C)cc1	-20	27*	-17	44	16
COC(=O)c1ccc(NC(=O)CSc2ccccc2)cc1	54*	-2	54*	4	9
CCOc1ncccc1C(=O)Nc1ccc(C)c(S(=O)(=O)N2CCCCCC2)c1	55*	/	34*	0	4
N#CC(C#N)=C1c2cc(S(=O)(=O)NCCO)ccc2-c2ccc(S(=O)(=O)NCCO)cc21	-9	-1	0	5	69*
C=CCNC(=S)N1CCN(c2ccc([N+](=O)[O-])cc2)CC1	-3	10	4	2	32
CSS(=O)(=O)c1cccc2cccnc12	-5	-7	-7	3	3
CCOC(=O)c1cnn(-c2nc(OCC)cc(OCC)n2)c1C	-11	2	-1	-3	3
COc1ccc(-c2c[n+](CC(=O)OC3CC(C)CCC3C(C)C)c3n2CCC3)cc1 (stereo not given)	-11	42*	7	0	4
Cc1cc(C)c(S(=O)(=O)c2ccccc2C)c(SCC(C)C)n1	27	-7	57*	1	16
COc1cccc(C2=NN(C(=O)C3CC3)C(O)(C(F)(F)F)C2)c1 (stereo not given)	/	/	/	0	/
O=C(N/N=C/c1ccc([N+](=O)[O-])o1)C(O)c1ccccc1 (stereo not given)	-3	-6	-7	0	36*
O=C(COC(=O)c1cc([N+](=O)[O-])ccc1N1CCOCC1)Nc1ccc(Cl)cc1	-14	0	-1	0	52*
O=C1CCCN1CCCNc1ncccc1[N+](=O)[O-]	-8	-6	6	2	43*
Cn1c(O)c(/C=C2\C=Nc3ccccc32)sc1=Nc1ccc(C(=O)O)cc1	0	-16	-2	2	4
C=CCNC(=S)N/N=C(\C)c1ccccn1	24	0	29*	-1	5
CCc1cccc(NS(=O)(=O)c2c(C)nc3sc(CC)nn3c2=O)c1	-15	21*	-13	1	15

Assay outcomes as filed in PubChem.
